Measured values reported in the EternaBench riboswitch data.

Tested on: MS2 coat protein
Test: apparent Kd, MS2 coat protein; higher = weaker binding; RNA-MaP array; FMN 200 µM where present
Outline: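 In 100 mM Tris-HCl pH 7.5, 80 mM KCl, 4 mM MgCl2, BSA, DTT, yeast tRNA and Tween-20, SNAP-549-labelled MS2 coat protein was titrated from 0.7 or 1.5 nM, doubling to 3 µM, over designs transcribed by stalled E. coli RNA polymerase on Illumina sequencing-chip clusters. This was done first without ligand, then with ligand held constant. After green signal was normalised to red-channel RNA signal and control-cluster median Fmax, the apparent Kd was taken as the median of filtered per-cluster binding-curve fits.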

[1] = designed as: OFF switch for flavin mononucleotide, no ligand
[2] = ligand present: flavin mononucleotide, designed as: OFF switch for flavin mononucleotide
[3] = designed as: ON switch for flavin mononucleotide, no ligand
[4] = ligand present: flavin mononucleotide, designed as: ON switch for flavin mononucleotide

## UAAUCACCCUCAUGUACCUGAGGACAUGAGGAUCACCCAUGUAAGGAUAUAGCCAUUAAAUCUAACUAGAAGGUAUAGGUAAUC
[1]
  apparent Kd: 808 nM
[2]
  apparent Kd: 624 nM

## GAGUCACGAAUAAUAAUAAGAUCUACAUGAGGAUCACCCAUGUAGGAUAUGCAGUGGAAUACACUGCAGAAGGACAUACGUGAC
[1]
  apparent Kd: 14 nM
[2]
  apparent Kd: 17.5 nM

## CAUGUGUAAGGAUAUGACAAUGGUAUCUUCGGAUACCAUUGUCAGAAGGUACAUGAGGAUCACCCAUGUGGAUC
[1]
  apparent Kd: 441 nM
[2]
  apparent Kd: 103 nM

## AAUAACAGAGGAUAUACUAUUUUAUGUAUUUAUUAUUUUGAACAUGAGGAUCACCCAUGUAGAAGGCUGAGUAA
[1]
  apparent Kd: 27.5 nM
[2]
  apparent Kd: 23.1 nM

## GUUACAUGAGGAUCACCCAUGUAUGUGUGGGAGUAAGUGUCUUAGGAUAUCUAUUAUUGAAAUUAAGAGAAGGAAGAUUGUUGU
[3]
  apparent Kd: 113 nM
[4]
  apparent Kd: 104 nM

## UUAACAUGAGGAUCACCCAUGUAUAGGGAGUUAACAAUUGGACAGGAUAUUGAAGAUGUAGAUAGCAAGAAGGGUCGGUAGUCU
[3]
  apparent Kd: 38.9 nM
[4]
  apparent Kd: 35.8 nM

## GCUAGGAGUGUGAGGAUAUGCUGUACCUUGGUACAGCAGAAGGCACAUGAGGAUCACCCAUGUGAAGACCUAGC
[1]
  apparent Kd: 25.9 nM
[2]
  apparent Kd: 151 nM

## UUGCGGUCAGGAUAUGCAUGGCGGGACUUGCGUCGUGGCGUGGAGAAGGGACAUGAGGAUCACCCAUGUGGAGA
[1]
  apparent Kd: 88.2 nM
[2]
  apparent Kd: 65.7 nM

## UGGUACAUGAGGAUCACCCAUGUAAGAGCCCUCAUGCGAUGUAGAAGGUUAAUGCGAGUAGUGCUAAAGGAUAUACAUGAGUUU
[1]
  apparent Kd: 212 nM
[2]
  apparent Kd: 173 nM

## ACGCAGAGAGGAUAUACAUGAGGAUCACCCAUGUAUAAACGCACUAACUCUCCUCACUGUAGAAGGCUCAUGCA
[1]
  apparent Kd: 11.7 nM
[2]
  apparent Kd: 20.4 nM

## CCUCUGUGAGGAUAUCUAGAGUAGGCUGACAAUGUCAUUCAGGAGAAGGUACAUGAGGAUCACCCAUGUUCGGC
[1]
  apparent Kd: 24.4 nM
[2]
  apparent Kd: 56.3 nM

## GGGUGAUCUUUAGGAUAUCCCGCGCCAAAGUGCGUUUAUACUACAUGAGGAUCACCCAUGUAACGGGAGAAGGGAGGAAGCCCG
[3]
  apparent Kd: 81.7 nM
[4]
  apparent Kd: 29 nM

## UUAAUUAAUUAAUUGCAGAUUACAUGAGGAUCACCCAUGUAUAAGGAUAUCGUCAGGAAUACUGACGAGAAGGUAUACAACUGC
[1]
  apparent Kd: 20.3 nM
[2]
  apparent Kd: 25.4 nM

## UGUGUGAGACAGGAUAUGCCGGUUGAAUUGCUGGUAGAAGGGUCUACAUGAGGAUCACCCAUGUGGCCGGUUGG
[1]
  apparent Kd: 18.7 nM
[2]
  apparent Kd: 25.5 nM

## GCAGAACAUGAGGAUCACCCAUGUCUCUAAAGUCGAGGAUAUGGGCAGGUUAUAUCCGAACCAGAAGGCGAUCUGC
[3]
  apparent Kd: 127 nM
[4]
  apparent Kd: 43.8 nM

## GCCAGCGCAUGAGGAUAUGCUCCCGUUUCGGGAGCAGAAGGCAUGUCAUAAGACAUGAGGAUCACCCAUGUAGUUAACAUGGCA
[3]
  apparent Kd: 311 nM
[4]
  apparent Kd: 23 nM

## CAGGUAGACUGAGGAUAUACAAUAAGACCUAGUCUAUCUAGGUCCCUCACAUGAGGAUCACCCAUGUAGAAGGCAGUCUGCCUG
[1]
  apparent Kd: 51.5 nM
[2]
  apparent Kd: 636 nM

## CUAUUGUGAGGAUAUCAGUAGUAAUACAAUAGUAUUACUACUGAGAAGGCACAUGAGGAUCACCCAUGUUCCUU
[1]
  apparent Kd: 14.1 nM
[2]
  apparent Kd: 32.8 nM

## UGGUACUACGGAGGAUAUCAUGUAGAUACAUGAGGAUCACCCAUGUCGAUGGAGACAUCGGAGAUUGAGAAGGCCGUAGUACCU
[3]
  apparent Kd: 610 nM
[4]
  apparent Kd: 29.4 nM

## CCUUCACAUGAGGAUCACCCAUGUCCUAGUCCGUCAGGAUAUAGCCUGCAUCCGCUGUGGCUAGAAGGGACUGCUG
[3]
  apparent Kd: 135 nM
[4]
  apparent Kd: 207 nM

## GGCUCCGCUCGAGGAUAUAGCUGCAUGUAGUGUCCUGAGGCACAUGAGGAUCACCCAUGUGUAGGCUAGAAGGCGACGGACACU
[1]
  apparent Kd: 8.81 nM
[2]
  apparent Kd: 26.2 nM

## UUGAGGUAGGAGAAGGACAGAGGCGGAAACACAAACAUGAGGAUCACCCAUGUAGGAUAUCCUAACUAACGAGGAUACCUCAAG
[1]
  apparent Kd: 6.49 nM
[2]
  apparent Kd: 7.53 nM

## AAGAGCGAUUCUCCCUUCCUACAUGAGGAUCACCCAUGUACGAGAAGGCGCCGUGUAUACAACGGUGAGGAUAUCGUACGUUAC
[1]
  apparent Kd: 5.46 nM
[2]
  apparent Kd: 10.7 nM

## UGGUACUAGCGAGGAUAUGGGAAGAUACAUGAGGAUCACCCAUGUUUAAGAAUGCCGAGAGGCAACUAGAAGGCCCUAGUACCU
[3]
  apparent Kd: 456 nM
[4]
  apparent Kd: 69.4 nM

## AGGGAGUUAGGAUAUGCUGCUCGUCACUUGCGUGAUGAGUAGCAGAAGGAACAUGAGGAUCACCCAUGUAAAGA
[1]
  apparent Kd: 34.9 nM
[2]
  apparent Kd: 28.8 nM

## AAAGUACAUGAGGAUCACCCAUGUUGGAACAAAGCAGGAUAUGUACAAAAGGAAAUAAAUACAGAAGGGCUAAGAA
[3]
  apparent Kd: 36.5 nM
[4]
  apparent Kd: 21.2 nM

## UUUGCAUUCCGAGGAUAUUCAUUUAAUGUCUUCACAUGAGGAUCACCCAUGUGGCGCUUGCGCCGGGAGAAGGCGGUUUGCUUU
[3]
  apparent Kd: 28.6 nM
[4]
  apparent Kd: 29.3 nM

## UUUCAGUCAGGAUAUCGUUAAUUUAAUUGUUUGUAUUAGUUCGAGAAGGGACAUGAGGAUCACCCAUGUACUCU
[1]
  apparent Kd: 19.6 nM
[2]
  apparent Kd: 20 nM

## UUUGUCUGUGUGAGGAUAUACUUGUUUGGGUUUUUGUAGAAGGCACAUGAGGAUCACCCAUGUAUUUUGUUGUG
[1]
  apparent Kd: 58.3 nM
[2]
  apparent Kd: 75.5 nM

## GUACUGUAGUGAGGAUAUACGAGAACGAUAGUUCGGCGAUCCAUUUAUACAUGAGGAUCACCCAUGUAGAAGGCACUUCAGUAC
[1]
  apparent Kd: 6.26 nM
[2]
  apparent Kd: 72.5 nM

## UAGAUGGGAGGAUAUACGUAGAUGCAGAUUCGUGUGGUGCUACAUGAGGAUCACCCAUGUAGAAGGCCCGUCUU
[1]
  apparent Kd: 17 nM
[2]
  apparent Kd: 98.1 nM

## CUGGUUGUCGAGGAUAUGCACCAGCUCACUGACGCAGAAGGCGACACAUGAGGAUCACCCAUGUCAGUUCGCGU
[1]
  apparent Kd: 16.9 nM
[2]
  apparent Kd: 18.9 nM

## AUCAGCUCGUCAGGAUAUACUUCACUGCGUCAGCAGUGUGGUAAGAUCACAUGAGGAUCACCCAUGUAGAAGGGACGAGCUGAU
[1]
  apparent Kd: 6 nM
[2]
  apparent Kd: 8.71 nM

## UUUUUGUGAGGAUAUCAGUAGUAAAAAAAUAAAAUUACUACUGAGAAGGCACAUGAGGAUCACCCAUGUUCCUU
[1]
  apparent Kd: 14.3 nM
[2]
  apparent Kd: 33.5 nM

## UGAAUGGUGAUAGGAUAUACAUGAGGAAUCCUCGUAGAAGGAUCACGACAUGAGGAUCACCCAUGUAGCCGUCCGUAGACGGCC
[3]
  apparent Kd: 227 nM
[4]
  apparent Kd: 470 nM

## UUUUUAUAUGAAGGAUAUACUUAACAUGAGGAUCACCCAUGUGGUGUUGUGAGUGAGUGAGUUUAGUAGAAGGUCAAUUCUUUU
[1]
  apparent Kd: 236 nM
[2]
  apparent Kd: 205 nM

## UUGUUAGGGAGAGGAUAUUGACAUGAGGAUCACCCAUGUACUUGGGAGUGUUUACUGAAUUCUUACGAGAAGGCUUACAAAUUU
[1]
  apparent Kd: 165 nM
[2]
  apparent Kd: 105 nM

## AAGGUCAUCUGAGGAUAUCGACCUCAAAGGCUACGAGAAGGCAGACUGACAUGAGGAUCACCCAUGUACCGGGAAGAUGCCUCC
[1]
  apparent Kd: 15.8 nM
[2]
  apparent Kd: 173 nM

## ACGUGACGGUGCGCGAGUGGACGGAGAAGGCAGACAUGAGGAUCACCCAUGUGAGCCUGCUAUUCUGAGGAUAUCCGUCCGCUC
[1]
  apparent Kd: 38.8 nM
[2]
  apparent Kd: 257 nM

## CACUCACAUGAGGAUCACCCAUGUCCUAGGAGGUCAGGAUAUAGCUCGGAUGCGUUGAGGCUAGAAGGGACAGGUU
[3]
  apparent Kd: 79.5 nM
[4]
  apparent Kd: 88.6 nM

## AUAGGUUAAGGAGGAUAUAGAGGGAGAAGUAAACAUGAGGAUCACCCAUGUAUUUAAUUAGUUUACUAGAAGGCUUAUGAUUGU
[3]
  apparent Kd: 39.2 nM
[4]
  apparent Kd: 43.7 nM

## GUAGCAAUCGGAGGAUAUUCAUUAAACAUGAGGAUCACCCAUGUAAAUUUGGGAGAAGGCCGAUUGCUACAAGAGCGAAAGCUC
[3]
  apparent Kd: 22.9 nM
[4]
  apparent Kd: 6.1 nM

## UUACCUUAUGAGAAGGCGGUCAUGAAACAUGAUCGAGGAUAUCAUGUAAACAUGAGGAUCACCCAUGUAUGGGUAUUAUGGUAA
[3]
  apparent Kd: 395 nM
[4]
  apparent Kd: 53.7 nM

## AAUAUGUUAGGAUAUGCGAAGUCAGGACACACACUGACGAAGCAGAAGGAACAUGAGGAUCACCCAUGUAAAAA
[1]
  apparent Kd: 27.3 nM
[2]
  apparent Kd: 31.4 nM

## AGUUGCAAACACAACAUGAGGAUCACCCAUGUACUCUCGUGUAAGGAUAUACAUUCGUAUGGAAAGUAGAAGGUACUAAUUAUG
[3]
  apparent Kd: 27.3 nM
[4]
  apparent Kd: 32.1 nM

## UCCUUGUCCUGAGGAUAUCCGCGGUUCCCAAAAGGAGAAGGCAGGACAUGAGGAUCACCCAUGUACCCAGAAAACGUGCAGAGU
[1]
  apparent Kd: 36.8 nM
[2]
  apparent Kd: 313 nM

## ACCAAUGCAGGAUAUACAUGAGGAUCACCCAUGUAUAACCUACAUAGAUGAUUAUCAUGUAGAAGGGCAUUGGA
[1]
  apparent Kd: 11.7 nM
[2]
  apparent Kd: 8.43 nM

## AACGCGUCAGGAUAUGCCAUAAAUUACCUAAUACAACCAUAGCAGAAGGGACAUGAGGAUCACCCAUGUAAAUA
[1]
  apparent Kd: 32.1 nM
[2]
  apparent Kd: 25.2 nM

## CAAAAUUGUGCAGGAUAUGCAGUUUGAUGGGCCUGUGGGAGAACAUGAGGAUCACCCAUGUGCUUGCAGAAGGGCACAAGCGAA
[1]
  apparent Kd: 103 nM
[2]
  apparent Kd: 419 nM

## AGGCCGCUACGCCGGCUUCACGCACAGGAUAUGCAGUUACAUGAGGAUCACCCAUGUGGCCAUGUGCAGAAGGGUGGUUCGCGA
[3]
  apparent Kd: 39.5 nM
[4]
  apparent Kd: 18.6 nM

## AUCAGCUCGUCAGGAUAUACGUCACUGCGUCAGCAGUGUGAUAAGAUCACAUGAGGAUCACCCAUGUAGAAGGGACGAGCUGAU
[1]
  apparent Kd: 8.48 nM
[2]
  apparent Kd: 72.3 nM

## AGCUAGUGAGGAUAUACGAACAUGUCAAAAGACGUGAAUAAACAUGAGGAUCACCCAUGUAGAAGGCACUAGCA
[1]
  apparent Kd: 17.5 nM
[2]
  apparent Kd: 16.2 nM

## UUACCUUAUGAGAAGGCGGUCAUGAAACAUGAUCGAGGAUAUCAUGUAAACAUGAGGAUCACCCAUGUAUGGGUAUUAUGGUAG
[3]
  apparent Kd: 303 nM
[4]
  apparent Kd: 52 nM

## GUUGUGUAUGUAGGAUAUGCGAAGCAAAGCUUCGCAGAAGGACAUGAGGAUCACCCAUGUAUUGCAGCCUGCAAACAGGCUGCU
[1]
  apparent Kd: 40.2 nM
[2]
  apparent Kd: 170 nM

## UGGACCGAGCUAUCGGUUGACUGGGAGGAUAUGACAUGAGGAUCACCCAUGUGGGAUCUAAAUUGUCAGAAGGCUCGUUCUGGG
[2]
  apparent Kd: 234 nM
